The species entered for assay [1] is Rattus norvegicus. The assay is described as follows: Effect in the anti ovulatory assay (AOA) in rats expressed as no. of rats ovulating/No of rats treated at 2.5 mg; 3/7. Type of assay: functional.
The target in assay [2] is T1, Gonadotropin-releasing hormone receptor (Rattus norvegicus) (UniProt P30969).
T1 sequence (whole entry): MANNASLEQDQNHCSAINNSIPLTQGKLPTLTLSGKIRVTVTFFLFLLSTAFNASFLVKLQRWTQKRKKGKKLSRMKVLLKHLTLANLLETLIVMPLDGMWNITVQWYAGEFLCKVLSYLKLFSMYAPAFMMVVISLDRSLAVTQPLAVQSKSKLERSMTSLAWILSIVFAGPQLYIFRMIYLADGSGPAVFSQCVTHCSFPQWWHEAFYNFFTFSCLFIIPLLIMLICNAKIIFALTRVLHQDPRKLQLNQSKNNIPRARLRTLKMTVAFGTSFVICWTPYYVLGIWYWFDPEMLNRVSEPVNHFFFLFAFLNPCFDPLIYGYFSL
The assay is described as follows: In vitro potency to inhibit GnRH-mediated LH secretion by cultured pituitary cells relative to [Ac-delta-Pro1,DFpa2,DTrp36]GnRH. It is filed as functional, cell-based. Particulars: Pituitary gland cell. An outline of the steps: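 Dispersed rat pituitary cells in culture; antagonist inhibition of GnRH-stimulated LH secretion. Potency expressed relative to standard antagonist [Ac-Δ3Pro1,D4FPhe2,DTrp3,6]GnRH taken as 1.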

Assay [3] has as its target T1, Gonadotropin-releasing hormone receptor (Rattus norvegicus). The assay is described as follows: Duration of action measured using castrated male rat assay to inhibit luteinizing hormone release.; fully active at 72 hr. Type of assay: functional.
The species named for assay [4] is Rattus norvegicus. Kind of assay: Effect in the anti ovulatory assay (AOA) in rats expressed as no. of rats ovulating/No of rats treated at 1.0 mg; 1/10. It is filed as functional.
Assay [5] addresses T1, Gonadotropin-releasing hormone receptor (Rattus norvegicus). The assay is described as follows: Effect in the anti ovulatory assay (AOA) in rats expressed as no. of rats ovulating/No of rats treated at 2.5 mg; 0/8. Type of assay: functional.
The species named for assay [6] is Rattus norvegicus. The assay is described as follows: Effect in the anti ovulatory assay (AOA) in rats expressed as no. of rats ovulating/No of rats treated at 1.0 mg; 7/14. It is filed as functional.
For assay [7], the species on record is Rattus norvegicus. The assay is described as follows: Effect in the anti ovulatory assay (AOA) in rats expressed as no. of rats ovulating/No of rats treated at 1.0 mg; 8/8. Type of assay: functional.
The species entered for assay [8] is Rattus norvegicus. The assay is described as follows: Duration of action measured using castrated male rat assay to inhibit luteinizing hormone release.; fully active at 48 hr but not at 72 hr. It is filed as functional.
Assay [9] is filed under the species Rattus norvegicus. The assay is described as follows: Effect in the anti ovulatory assay (AOA) in rats expressed as no. of rats ovulating/No of rats treated at 2.5 mg; 4/8. It is filed as functional.
For assay [10], the species on record is Rattus norvegicus. Kind of assay: Effect in the anti ovulatory assay (AOA) in rats expressed as no. of rats ovulating/No of rats treated at 1.0 mg; 2/2. It is filed as functional.
The species named for assay [11] is Rattus norvegicus. Kind of assay: Effect in the anti ovulatory assay (AOA) in rats expressed as no. of rats ovulating/No of rats treated at 2.0 mg; 1/10. It is filed as functional.
Assay [12] addresses T1, Gonadotropin-releasing hormone receptor (Rattus norvegicus). Kind of assay: Duration of action, measured using castrated male rat assay to inhibit luteinizing hormone release.; fully active at 24 hr but not at 48 hr. It is filed as functional.
For assay [13], the species on record is Rattus norvegicus. The assay is described as follows: Effect in the anti ovulatory assay (AOA) in rats expressed as no. of rats ovulating/No of rats treated at 50 mg; 4/7. Type of assay: functional.
For assay [14], the species on record is Rattus norvegicus. The assay is described as follows: Effect in the anti ovulatory assay (AOA) in rats expressed as no. of rats ovulating/No of rats treated at 2.5 mg; 0/6. It is filed as functional.
The species entered for assay [15] is Rattus norvegicus. Kind of assay: Effect in the anti ovulatory assay (AOA) in rats expressed as no. of rats ovulating/No of rats treated at 1.0 mg; 9/18. It is filed as functional.
For assay [16], the species on record is Rattus norvegicus. The assay is described as follows: Effect in the anti ovulatory assay (AOA) in rats expressed as no. of rats ovulating/No of rats treated at 25 mg; 0/3. It is filed as functional.
For assay [17], the species on record is Rattus norvegicus. The assay is described as follows: Effect in the anti ovulatory assay (AOA) in rats expressed as no. of rats ovulating/No of rats treated at 10 mg; 2/6. It is filed as functional.
The species entered for assay [18] is Rattus norvegicus. The assay is described as follows: Effect in the anti ovulatory assay (AOA) in rats expressed as no. of rats ovulating/No of rats treated at 1.0 mg; 0/7. Type of assay: functional.

As for `CC(=O)N[C@H](Cc1ccc2ccccc2c1)C(=O)N[C@H](Cc1ccc(Cl)cc1)C(=O)N[C@H](Cc1cccnc1)C(=O)N[C@@H](CO)C(=O)N[C@@H](Cc1ccc(Nc2n[nH]c(N)n2)cc1)C(=O)N[C@H](Cc1ccc(Nc2n[nH]c(N)n2)cc1)C(=O)N[C@@H](CC(C)C)C(=O)N[C@@H](Cc1ccc(CNC(C)C)cc1)C(=O)N1CCC[C@H]1C(=O)N[C@H](C)N`, the “No. of rats ovulated” value in [1] is reported as 3. The Relative potency in assay [2] amounted to 1.1.
`CCC(=O)Nc1ccc(C[C@H](NC(=O)[C@H](CO)NC(=O)[C@@H](Cc2cccnc2)NC(=O)[C@@H](Cc2ccc(Cl)cc2)NC(=O)[C@@H](Cc2ccc3ccccc3c2)NC(C)=O)C(=O)N[C@H](Cc2ccc(NC(=O)CC)cc2)C(=O)N[C@@H](CC(C)C)C(=O)N[C@@H](CCCCNC(C)C)C(=O)N2CCC[C@H]2C(=O)N[C@H](C)N)cc1`: in assay [3], the Duration of action is 72 h. Besides, the No. of rats ovulated in assay [4] was 4; in assay [5] it was 0.
Consider `CC(=O)Nc1ccc(C[C@@H](NC(=O)[C@H](Cc2ccc(Nc3n[nH]c(N)n3)cc2)NC(=O)[C@H](CO)NC(=O)[C@@H](Cc2cccnc2)NC(=O)[C@@H](Cc2ccc(Cl)cc2)NC(=O)[C@@H](Cc2ccc3ccccc3c2)NC(C)=O)C(=O)N[C@@H](CC(C)C)C(=O)N[C@@H](CCCCNC(C)C)C(=O)N2CCC[C@H]2C(=O)N[C@H](C)N)cc1`, for which the Duration of action in assay [3] is 72 h. The Relative potency in [2] was 0.82. The “No. of rats ovulated” value was determined as 7 in assay [6] and 0 in assay [5].
As to `CC(=O)Nc1ccc(C[C@H](NC(=O)[C@H](CO)NC(=O)[C@@H](Cc2cccnc2)NC(=O)[C@@H](Cc2ccc(Cl)cc2)NC(=O)[C@@H](Cc2ccc3ccccc3c2)NC(C)=O)C(=O)N[C@H](Cc2ccc(NC(C)=O)cc2)C(=O)N[C@@H](CC(C)C)C(=O)N[C@@H](CCCCNC(C)C)C(=O)N2CCC[C@H]2C(=O)N[C@@H](C)N)cc1`, the “No. of rats ovulated” value came out at 8 in [7] and 0 in assay [5]. This compound yielded a Duration of action in [8] of 48 h.
`CC(=O)N[C@H](Cc1ccc2ccccc2c1)C(=O)N[C@H](Cc1ccc(Cl)cc1)C(=O)N[C@H](Cc1cccnc1)C(=O)N[C@@H](CO)C(=O)N[C@@H](Cc1ccc(NC(=O)C2CCC(=O)N2)cc1)C(=O)N[C@H](Cc1ccc(NC(=O)C2CCC(=O)N2)cc1)C(=O)N[C@@H](CC(C)C)C(=O)N[C@@H](CCCCNC(C)C)C(=O)N1CCC[C@H]1C(=O)N[C@H](C)N` (some centres not stated): the entries for the “No. of rats ovulated” value in [9] and in [10] were 4 and 2, respectively.
As to `CC(=O)N[C@H](Cc1ccc2ccccc2c1)C(=O)N[C@H](Cc1ccc(Cl)cc1)C(=O)N[C@H](Cc1cccnc1)C(=O)N[C@@H](CO)C(=O)N[C@@H](CCCCNc1n[nH]c(N)n1)C(=O)N[C@H](CCCCNc1n[nH]c(N)n1)C(=O)N[C@@H](CC(C)C)C(=O)N[C@@H](CCCCNC(C)C)C(=O)N1CCC[C@H]1C(=O)N[C@H](C)N`, the Relative potency in [2] was 0.23. In assay [11], the “No. of rats ovulated” value is 1. Moreover, in [12], the Duration of action was found to be 24 h.
For the compound `CC(=O)N[C@H](Cc1ccc2ccccc2c1)C(=O)N[C@H](Cc1ccc(Cl)cc1)C(=O)N[C@H](Cc1cccnc1)C(=O)N[C@@H](CO)C(=O)N[C@@H](Cc1ccc(Nc2n[nH]c(N)n2)cc1)C(=O)N[C@H](Cc1ccc(Nc2n[nH]c(N)n2)cc1)C(=O)N[C@@H](CC(C)C)C(=O)N[C@@H](Cc1ccc(NC(C)C)cc1)C(=O)N1CCC[C@H]1C(=O)N[C@H](C)N`, in assay [13], the “No. of rats ovulated” value turned out to be 4.
Turning to `CC(=O)N[C@H](Cc1ccc2ccccc2c1)C(=O)N[C@H](Cc1ccc(Cl)cc1)C(=O)N[C@H](Cc1cccnc1)C(=O)N[C@@H](CO)C(=O)N[C@@H](Cc1ccc(NC(=O)CCNc2n[nH]c(N)n2)cc1)C(=O)N[C@H](Cc1ccc(NC(=O)CCNc2n[nH]c(N)n2)cc1)C(=O)N[C@@H](CC(C)C)C(=O)N[C@@H](CCCCNC(C)C)C(=O)N1CCC[C@H]1C(=O)N[C@H](C)N`, the Duration of action in assay [3] was 72 h. The “No. of rats ovulated” value in assay [14] was determined as 0; in [15] it was 9. The same compound returned a Relative potency in assay [2] of 0.52.
As for `CC(=O)Nc1ccc(C[C@H](NC(=O)[C@H](CO)NC(=O)[C@@H](Cc2cccnc2)NC(=O)[C@@H](Cc2ccc(Cl)cc2)NC(=O)[C@H](Cc2ccc3ccccc3c2)NC(C)=O)C(=O)N[C@H](Cc2ccc(NC(C)=O)cc2)C(=O)N[C@@H](CC(C)C)C(=O)N[C@@H](CCCCNC(C)C)C(=O)N2CCC[C@H]2C(=O)N[C@H](C)N)cc1`, the “No. of rats ovulated” value in assay [16] is reported as 0; in [17] it was 2.
In the case of `CC(=O)N[C@H](Cc1ccc2ccccc2c1)C(=O)N[C@H](Cc1ccc(Cl)cc1)C(=O)N[C@H](Cc1cccnc1)C(=O)N[C@@H](CO)C(=O)N[C@@H](Cc1ccc(Nc2n[nH]c(N)n2)cc1)C(=O)N[C@H](Cc1ccc(Nc2n[nH]c(N)n2)cc1)C(=O)N[C@@H](CC(C)C)C(=O)N[C@@H](CCCCNC(C)C)C(=O)N1CCC[C@H]1C(=O)N[C@H](C)N`, the Duration of action in assay [3] amounted to 72 h. The Relative potency in assay [2] was 1.3. In addition, in assay [18], the “No. of rats ovulated” value amounted to 0.

Source of the values: ChEMBL document CHEMBL1128434, “Gonadotropin-releasing hormone antagonists: novel members of the azaline B family” (1995).
